Bioassay records from PubChem BioAssay.
Shown are actives, neighbours in structure and some others; about 2.2% of the full set was active somewhere.
GSTO1 inh: blocks human GSTO1 in RBBP9 counter-screen. P78417. recombinant GSTO1, activity-based probe fluorescence polarization. inhibition, % at 5.96 µM. hit rate 1.1% among 300,000. AID 1974;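 active = inhibition above the campaign mean inhibition plus 3 SD, cut at about 35% in these data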;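 also: 0% = GSTO1-1 with DMSO and 100% = wells lacking GSTO1-1 enzyme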
Rin1-Abl PPI inh: inhibitors of human Rin1-Abl protein interaction; P00519+Q13671; TR-FRET Rin1/Abl binding, biochemical; inhibition, % at 7.35 µM; hit rate 0.4% among 360,000; AID 588664; in the data active = inhibition above about 5%, passing the limit was not always enough
UBC13 polyUb: inhibitors of human UBC13 polyubiquitin chain formation; P61088; inhibition, % at 20 µM; hit rate 0.47% among 330,000; TR-FRET; in the data active = inhibition above about 45%, passing the limit was not always enough; inconclusive = no clear call, values can overlap the other calls
PAD4 inh: inhibitors of human PAD4. inhibition, % at 6.36 µM. AID 485272. hit rate 0.41% among 330,000. recombinant PAD4, RCA probe fluorescence polarization. Q9UM07;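 active = percent inhibition above a cutoff equal to the mean of all tested compounds plus 3 SD, cut at about 15% in these data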;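 also: 0% = PAD4 with RCA probe and DMSO and 100% = probe without PAD4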
Apaf1 inhib: inhibitors of human Apaf-1 apoptosome | reconstituted apoptosome caspase-3 activity, DEVD-Rh110 fluorescence | inhibition, % at 20 µM | hit rate 0.71% among 330,000 | AID 489030; active = inhibition of at least 40% at 20 µM;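 also: plate controls were DMSO wells for no effect and DEVD-CHO caspase inhibitor wells for full effect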
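Material: biochemical Apaf-1 apoptosome reconstitution. Medium: Hepes buffer, pH 7.5. Also added: cytochrome c activation, bis-DEVD rhodamine 110 substrate. Timing: 30 min compound preincubation, 50 min activation, room temperature. Measured by: rhodamine 110 fluorescence at Ex 480/Em 540 nm.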
SUMO HTRF inh: blocks human SUMOylation mediated by UBC9; AID 2006; hit rate 0.36% among 290,000; HTRF SUMOylation assay, SAE1/SAE2 + UBC9, in vitro; inhibition, % at 35 µM; in the data active = inhibition above about 50%, passing the limit was not always enough; inconclusive = no clear call, values can overlap the other calls
An asterisk follows results filed as active; i = inactive; ? = inconclusive; . = no result given.

SMILES	GSTO1 inh	Rin1-Abl PPI inh	UBC13 polyUb	PAD4 inh	Apaf1 inhib	SUMO HTRF inh
O=C(/C=C/c1ccc(O)c(O)c1)O[C@H](Cc1ccc(O)c(O)c1)C(=O)O	.	.	.	.	.	69.0*
O=C(Cn1c(=O)cnc2ccccc21)N1CCN(S(=O)(=O)c2cccc([N+](=O)[O-])c2)CC1	0.9	1.0	0.5	-4.1	0.9	.
O=C(CN1CCOCC1)N/N=C/c1ccco1	-3.0	0.1	-2.0	-9.7	-0.5	11.1
N#Cc1cccc(N=Cc2c(O)ccc3ccccc23)c1	37.9*	-3.7	-9.9	-5.9	10.6	17.0
Nc1ccc2nc3c(=O)n(CCc4ccccc4)c(=O)[nH]c3nc2c1	11.2	-26.1	-240.7	14.3	9.9	68.4*
COc1cc2c(C#N)c(N3CCN(C)CC3)nc(N)c2c(N)n1	23.6	-0.6	-4.0	-7.1	18.7	99.2*
Cc1ccccc1NS(=O)(=O)c1cccc2nonc12	3.8	-4.1	-5.0	-0.7	0.2	2.9
CC(=O)NNC(=O)CCn1c2c(c3ccccc31)CCCC2	-2.6	-0.6	5.4	-2.8	-3.2	12.6
CN(C)c1ccc(/C=C2\CCCc3c2nc2ccccc2c3C(=O)O)cc1	9.4	-1.2	-3.6	-4.5	-3.0	8.4
CCCCn1c2ccccc2c2nnc(SCC(=O)NC3=NN=C(c4ccccc4)CS3)nc21	-9.0	.	-30.5	21.2*	-68.9	-18.5
O=c1cc(O)cc2n1CCC2	.	3.8	.	.	.	.
CCc1ccc2nc(NC(=O)Cn3cnc4ccccc4c3=O)sc2c1	-4.9	-0.4	8.5	-6.2	-9.8	50.3*
OC[C@@H]1CN(Cc2ccc(-c3ccccc3)cc2)C[C@H](n2cnc3c(Nc4ccccc4)ncnc32)O1	.	2.0	.	.	.	.
Cn1c(-c2cccs2)nc2ccccc21	5.1	-7.7	-4.7	-6.3	-10.1	18.2
Cn1c(CC(=O)Nc2ccc(Cl)cc2)nnc1SCC(=O)N1CCOCC1	3.6	-1.3	-7.6	-0.8	-18.7	11.0
CC(C)CC1NC(=O)N(CC(=O)Nc2cccc(Br)c2)C1=O (centres undefined)	.	2.0	-7.7	-6.8	3.9	.
COc1ccc(CSC2=NCCN2)cc1Br	4.4	3.3	9.8	0.0	-19.6	3.8
O=C(COC(=O)c1cccc(S(=O)(=O)N2CCCCC2)c1)NCc1cccc(Cl)c1	.	-2.7	.	.	.	.
Cc1ccc(NC(=S)NCc2ccc3c(c2)OCO3)cc1C	-3.5	1.1	7.9	-2.9	5.9	3.8
O=C(Nc1nnc([C@@H]2C[C@H](O)[C@@H](CO)O2)s1)Nc1cccc2c1CCCC2	.	1.4	.	.	.	.
C#CCOCCOCCOCCNc1nc(N2CCN(C(=O)[C@H](Cc3ccc(O)cc3)n3cc([C@@H](N)CC(C)C)nn3)CC2)nc(N2CCN(C(=O)[C@H](Cc3ccc(O)cc3)n3cc([C@@H](N)CC(C)C)nn3)CC2)n1	0.6	.	63.3*	1.5	13.1	-7.4
CS(=O)c1ccc(-n2c(=O)n(Cc3ccccc3)c(=O)c3[nH]cnc32)cc1 (centres undefined)	-0.7	-2.1	3.5	-2.4	-0.2	16.4
CN1CCN(c2cc(N3CCN(C(=O)c4ccco4)CC3)c3c4c(onc24)-c2ccccc2C3=O)CC1	17.0	-15.5	i	-3.8	82.4*	-10.6
CC(=O)NCc1ccc(C(=O)CCl)s1	77.8*	-3.7	-4.0	1.4	-1.3	9.5
O=C(NCCNc1ccc2ccccc2c1)c1cccn2c(=O)c3sccc3nc12	9.4	.	-54.5	-6.3	50.8*	64.0
SMILES	GSTO1 inh	Rin1-Abl PPI inh	UBC13 polyUb	PAD4 inh	Apaf1 inhib	SUMO HTRF inh
Cc1ccc(C=C2C(=O)c3ccccc3C2=O)o1	23.9	-1.1	-4.7	-4.5	11.4	11.7
O=C(NN1C(=O)/C(=C/c2cc([N+](=O)[O-])ccc2O)SC1=S)c1ccccc1O	67.4*	.	-16.8	-4.6	-4.7	.
Cc1cc(NS(=O)(=O)c2ccc(NC(=O)COc3ccccc3C(C)(C)C)cc2)no1	0.0	3.6	-10.6	-2.0	16.1	12.7
CC#CCOCC1CNC(=O)O1 (centres undefined)	.	0.1	.	.	.	.
C#CCOCCOCCOCCNc1nc(N2CCN(C(=O)CCCCCCCCCCNC(=O)Cn3cc(C[C@@H](C)O)nn3)CC2)nc(N2CCN(C(=O)CCCCCCCCCCNC(=O)[C@@H]([C@H](C)O)n3cc(C)nn3)CC2)n1	2.0	5.5	31.9	-0.4	27.4	.
COC(=O)CCCC1=CC2=C(c3ccccc3)C(=O)C(C)(OC(=O)C3CCCC3)C(=O)C2=CN1C1CCCC1 (centres undefined)	25.6	-0.5	-28.9	-15.1	28.2	-4.6
CCOC(=O)c1sc2nc3c(SCC(=O)O)cc(C(=O)c4ccccc4O)cn3c(=O)c2c1C	-12.2	-1.6	-13.8	0.8	-189.2	75.9*
COc1ccc(C(NC(=O)C(C)C)c2ccc3cccnc3c2O)cc1 (centres undefined)	-1.3	3.1	-7.8	2.5	-2.1	-31.2
CC(Sc1ccc(S(=O)(=O)N2CCN(C)CC2)cn1)C(=O)NC1CCCCC1 (centres undefined)	.	-0.2	-7.2	0.2	2.9	.
COc1ccc(NS(=O)(=O)c2ccc(O)c(NC(=O)c3cc4c(C)nn(-c5ccc(F)cc5)c4s3)c2)cc1	-15.5	0.6	-35.7	-38.0	1.7	81.8*
O=C(OCC#CCSc1nnc(-c2cccc3ccccc23)o1)c1ccc2ccccc2c1	.	-0.7	19.2	-2.4	4.2	.
C[C@H]1CN([C@@H](C)CO)C(=O)CCCn2nncc2CO[C@@H]1CN(C)C(=O)c1ccncc1	.	-5.7	.	.	.	.
C#CCOCCOCCOCCNc1nc(N2CCN(C(=O)CCCCCCCCCCNC(=O)[C@H](CCCN=C(N)N)n3cc(C[C@@H](C)CC)nn3)CC2)nc(N2CCN(C(=O)CCCCCCCCCCNC(=O)[C@@H]([C@H](C)CC)n3cc(CCCCCN)nn3)CC2)n1	2.7	.	121.8*	-33.6	80.1*	.
O=C(CN1C(=O)S/C(=C\c2ccc(-c3cc(C(=O)O)ccc3Cl)o2)C1=O)Nc1ccc2c(c1)OCO2	.	3.9	-16.9	.	9.1	83.9*
O=c1cc(-c2c(O)c3ccccc3n(Cc3ccccc3)c2=O)[nH][nH]1	35.9*	5.0	-5.8	-4.3	17.4	-0.7
Cc1ccccc1Nc1cccc2nonc12	2.8	-0.8	-19.2	-13.3	26.6	91.8*
COc1ccc(CCn2c(N)c(C(=O)NCc3ccco3)c3nc4ccccc4nc32)cc1	4.3	-2.0	-21.0	-6.8	39.6	100.1*
COC1=CC(=O)c2ccccc2C1=O	.	0.4	-56.6	10.0	78.6*	.
CCOC(=O)C1=C(C)N(C[C@@H]2CC[C@@H](Cc3ccc(-c4ccccc4)cc3)O2)C(=O)NC1c1cccc([N+](=O)[O-])c1 (some centres undefined)	.	-0.3	.	-6.0	26.3	.
Cc1cccc(C)c1OCC(=O)N/N=C/C=C/c1ccco1	4.8	0.0	-16.7	-6.2	6.2	55.4*
